Measurements: ChEMBL document CHEMBL1629555, “Antimalarial activity of phenylthiazolyl-bearing hydroxamate-based histone deacetylase inhibitors” (Antimicrob Agents Chemother, 2008)
The source made the active and inactive calls. The calls are words filed in the database; no cut-off is given here.

Experiments:
Plasmodium berghei [1] = test: Antimalarial activity against Plasmodium berghei infected in mouse assessed as parasitemia level at 32 mg/kg/day for 3 days measured on day 6 in presence of 3.6 mg/kg/day chloroquine (reference value: 37%); format: functional
Outline: (§1)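 Mice were infected ip with 10^6 P. berghei-parasitized erythrocytes. The compound was given orally once daily on days 3, 4 and 5 post-infection in hydroxyethylcellulose-Tween 20 vehicle, alone or together with chloroquine, with 5 mice per dose group. Parasitemia (%) was read on days 3 and 6, and cures were counted as animals cured out of 5.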

Plasmodium berghei [2] = test: Antimalarial activity against Plasmodium berghei infected in mouse assessed as parasitemia level at 3.2 mg/kg/day for 3 days measured on day 3 (reference value: 0.46%); format: functional
Plasmodium falciparum [3] = test: Antimicrobial activity against Plasmodium falciparum D6 infected in Aotus lemurinus lemurinus monkey at […] in presence of 4 mg/kg chloroquine; format: functional
Plasmodium falciparum [4] = test: Antimalarial activity against drug-resistant Plasmodium falciparum W2; format: functional, organism-based
Plasmodium falciparum [5] = test: Antimalarial activity against Plasmodium falciparum at 1 nM assessed as parasite growth after 3.5 hrs; format: functional
Outline: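 Infected erythrocytes were exposed to compound for 3.5 h, washed, and returned to culture. Parasite growth was compared with matched controls after 48 h.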

Plasmodium berghei [6] = test: Antimalarial activity against Plasmodium berghei infected in mouse assessed as effect on cure rate at 3.2 mg/kg/day for 3 days measured on day 6 in presence of 4 mg/kg/day chloroquine (reference value: 37%); format: functional, organism-based
[7] = Tmax in ICR mouse at 50 mg/kg/day, sc by LC/MS analysis; format: ADME, organism-based; design: route subcutaneous; conditions: in vivo
Outline: (§2)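 Male ICR mice, 8 weeks old, got one 50 mg/kg dose either orally or subcutaneously, with three groups of six mice per route. One mouse per group was killed at 15, 30 and 60 min and at 3, 6 and 24 h. Plasma was deproteinized with 2 volumes of acetonitrile and analysed by LC-MS/MS on a C18 column against 0–500 ng/ml standards, with parent and acid metabolite measured in the same sample. Each six-mouse group was treated as one "animal" and fitted to a two-compartment model. AUC was taken by the linear trapezoidal rule extrapolated to infinity, and Cmax and Tmax were read per "animal".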

Plasmodium falciparum [8] = test: Antimicrobial activity against Plasmodium falciparum W2 at […] in presence of 4 mg/kg chloroquine; format: functional
Plasmodium falciparum [9] = test: Antimalarial activity against drug-resistant Plasmodium falciparum TM91C235; format: functional, organism-based
Plasmodium falciparum [10] = test: Antimicrobial activity against Plasmodium falciparum D6 infected in Aotus lemurinus lemurinus monkey at […] in presence of mefloquine; format: functional
Mus musculus [11] = test: Toxicity in Plasmodium berghei-infected mouse assessed as mortality at split dose of 40 mg/kg/day, po for 3 days; format: organism-based; design: route oral; conditions: in vivo, 72 h
[12] = Cmax in ICR mouse at 50 mg/kg/day, sc by LC/MS analysis; format: ADME, organism-based; design: dose 50 mg/kg/day, route subcutaneous; conditions: in vivo; outline: as §2
Plasmodium berghei [13] = test: Antimalarial activity against Plasmodium berghei infected in mouse assessed as effect on cure rate at single dose of 80 mg/kg/day, po for 3 days; format: functional, organism-based
Outline: (§3)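 Mice were infected ip with 10^6 P. berghei-parasitized erythrocytes. The compound was given in hydroxyethylcellulose-Tween 20 vehicle, 5 mice per group, starting on day 3 post-infection. Regimens were once-daily or split daily oral doses over 3 days, subcutaneous dosing, or dosing over 7 days. Read-outs were posttreatment parasitemia on day 6 as a fraction of controls and the number of mice cured.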

[14] = Selectivity index, ratio of LC50 for mouse RAW264.7 cells to IC50 for Plasmodium falciparum; conditions: raw264.7
Plasmodium falciparum [15] = test: Antimalarial activity against chloroquine-resistant Plasmodium falciparum FVO infected in Aotus lemurinus leminurus monkey assessed as reduction in parasitemia at 8 mg/kg/day, po for 3 days; format: functional, organism-based
[16] = Half life in human liver microsome by LC/MS analysis; format: ADME; conditions: liver microsomes
Plasmodium berghei [17] = test: Antimalarial activity against Plasmodium berghei infected in mouse assessed as parasitemia level at 52 mg/kg/day for 3 days measured on day 6 in presence of 64 mg/kg/day chloroquine; format: functional; outline: as §1
Plasmodium berghei [18] = test: Antimalarial activity against Plasmodium berghei infected in mouse assessed as effect on cure rate at 3.2 mg/kg/day for 3 days; format: functional, organism-based
Mus musculus [19] = test: Toxicity in Plasmodium berghei-infected mouse assessed as mortality at single dose of 20 mg/kg/day, po for 3 days; format: organism-based; design: route oral; conditions: in vivo, 72 h
Plasmodium berghei [20] = test: Antimalarial activity against Plasmodium berghei infected in mouse assessed as parasitemia level at 3.2 mg/kg/day for 3 days measured on day 6 (reference value: 37%); format: functional
Plasmodium berghei [21] = test: Antimalarial activity against Plasmodium berghei infected in mouse assessed as effect on cure rate at split dose of 160 mg/kg/day, po for 3 days; format: functional, organism-based; outline: as §3
Plasmodium berghei [22] = test: Antimalarial activity against Plasmodium berghei infected in mouse assessed as parasitemia level at 12.8 mg/kg/day for 3 days measured on day 3 in presence of 16 mg/kg/day chloroquine (reference value: 0.46%); format: functional; outline: as §1
Plasmodium berghei [23] = test: Antimalarial activity against Plasmodium berghei infected in mouse assessed as parasitemia level at 52 mg/kg/day for 3 days measured on day 3 in presence of 64 mg/kg/day chloroquine (reference value: 0.46%); format: functional; outline: as §1
Plasmodium berghei [24] = test: Antimalarial activity against Plasmodium berghei infected in mouse assessed as effect on cure rate at 130 mg/kg/day, po for 7 days; format: functional, organism-based; outline: as §3
Plasmodium berghei [25] = test: Antimalarial activity against Plasmodium berghei infected in mouse assessed as effect on cure rate at single dose of 40 mg/kg/day, po for 3 days; format: functional, organism-based; outline: as §3
[26] = target: T1, Histone deacetylase (Plasmodium falciparum 3D7) (UniProt Q7K6A1); test: Inhibition of Plasmodium falciparum 3D7 histone deacetylase infected in human erythrocytes assessed as alteration of histone H3 acetylation after 3.5 hrs by SDS-PAGE; format: cell-based
T1 sequence (whole entry): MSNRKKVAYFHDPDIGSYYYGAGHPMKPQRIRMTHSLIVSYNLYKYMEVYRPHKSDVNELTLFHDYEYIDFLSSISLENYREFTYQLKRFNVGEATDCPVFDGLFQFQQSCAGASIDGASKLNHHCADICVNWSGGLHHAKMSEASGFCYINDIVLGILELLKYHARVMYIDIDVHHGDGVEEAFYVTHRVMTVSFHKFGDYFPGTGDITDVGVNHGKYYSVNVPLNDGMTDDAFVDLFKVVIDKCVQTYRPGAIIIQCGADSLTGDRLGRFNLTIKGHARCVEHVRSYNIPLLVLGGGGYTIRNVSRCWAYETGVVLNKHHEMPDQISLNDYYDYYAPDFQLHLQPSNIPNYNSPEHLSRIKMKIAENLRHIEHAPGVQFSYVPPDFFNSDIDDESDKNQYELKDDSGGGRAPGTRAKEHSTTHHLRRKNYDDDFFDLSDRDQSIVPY
Outline: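 About 3 × 10^9 erythrocytes infected with late-trophozoite P. falciparum 3D7 were exposed to compound or to DMSO vehicle for 3.5 h at 37°C, and an untreated sample was taken at the start. Histones were extracted, about 6 × 10^8 parasites were loaded per lane on SDS–15% PAGE, and loading was checked by silver stain. Western blots were probed with anti-tetraacetyl-H4 and anti-diacetyl-H3 antisera and detected by ECL.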

Plasmodium falciparum [27] = test: Antimalarial activity against drug-resistant Plasmodium falciparum TM90C2A; format: functional, organism-based
Plasmodium berghei [28] = test: Antimalarial activity against Plasmodium berghei infected in mouse assessed as parasitemia level at 3.2 mg/kg/day for 3 days measured on day 6 in presence of 4 mg/kg/day chloroquine (reference value: 37%); format: functional

## Nc1cccc(-c2csc(NC(=O)CCCCCCC(=O)NO)n2)c1
Plasmodium berghei [1]
  Activity: 0.08%
Plasmodium berghei [2]
  Activity: 0.64%
Plasmodium falciparum [3]
  fractional inhibitory concentration index (FICI): 2.2
Plasmodium falciparum [4]
  IC50: 1.6 nM
Plasmodium falciparum [5]
  Activity: <=40%
Plasmodium berghei [6]
  Activity: inactive
[7]
  Tmax: 1.3 h
Plasmodium falciparum [8]
  fractional inhibitory concentration index (FICI): 1.9
Plasmodium falciparum [9]
  IC50: 1.5 nM
Plasmodium falciparum [10]
  fractional inhibitory concentration index (FICI): 2.2
Mus musculus [11]
  Activity: Non-toxic
[12]
  Cmax: 403 ng/mL
Plasmodium berghei [13]
  Activity: inactive
[14]
  selectivity ratio: 1080
Plasmodium falciparum [15]
  inhibition: inactive
[16]
  half-life: > 1 h
Plasmodium berghei [17]
  Activity: 0%
Plasmodium berghei [18]
  Activity: inactive
Mus musculus [19]
  Activity: Non-toxic
Plasmodium berghei [20]
  Activity: 40%
Plasmodium berghei [21]
  Activity: inactive
Plasmodium berghei [22]
  Activity: 0.52%
Plasmodium berghei [23]
  Activity: 0.48%
Plasmodium berghei [24]
  Activity: inactive
Plasmodium berghei [25]
  Activity: inactive
[26]
  inhibition: Dose-dependent effect
Plasmodium falciparum [27]
  IC50: 0.6 nM
Plasmodium berghei [28]
  Activity: 0.029%
